# Reference: ChEMBL document CHEMBL2176871, “Development of ligands at γ-aminobutyrric acid type A (GABAA) receptor subtype as new agents for pain relief” (Bioorg Med Chem, 2011)
# Calls of active or inactive are those of the source.
# Experiments:
# [1] = tested on: Mus musculus; assay: Anxiolytic-like activity in Swiss albino mouse at 30 mg/kg, po after 30 mins by light/dark box test; assay type: functional, organism-based; design: dose 30 mg/kg
# Outline: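 Male Swiss mice tested in a two-compartment light/dark box. Transfers between compartments and time spent in the lit side recorded. Compound given po 30 min before testing, in 10 ml/kg; flumazenil given i.p. for antagonism; 8 mice per group.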
# [2] = tested on: Mus musculus; assay: Antihyperalgesic activity against streptozotocin-induced hyperalgesia in Swiss albino mouse […] assessed as licking latency time at 30 mg/kg, po after 60 mins by hot plate test (reference value: 9.7 +/- 0.8 secs); assay type: functional
# [3] = tested on: Mus musculus; assay: Analgesic activity in Swiss albino mouse abdominal constriction model assessed as decrease in number of acetic acid-induced writhing at 30 to 60 mg/kg, po after 30 mins; assay type: functional, organism-based; settings: Abdomen
# Outline: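 Male Swiss albino mice (23–30 g). Compounds given po in 1% CMC vehicle 30 min before the test. Acetic acid 0.6% injected i.p. at 10 ml/kg. Stretching movements were counted for 10 min, starting 5 min after the acetic acid injection. 8–15 mice per group.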
# [4] = tested on: Rattus norvegicus; assay: Toxicity in Sprague-Dawley rat mononeuropathy pain model assessed as effect on contralateral paw pressure at 30 mg/kg, po after 15 mins by paw pressure test; assay type: organism-based; design: dose 30 mg/kg, route oral; settings: in vivo, 0.25 h
# Outline: (§1)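 Same sciatic-ligation rat model, 14 days after surgery. Threshold measured on the non-operated contralateral hind paw by analgesimeter at 32 g/s; first-struggle endpoint; 250 g cut-off; pretest rats outside 40–75 g rejected. Compound given po in 10 ml/kg; readings at 15, 30 and 45 min.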
# [5] = tested on: Mus musculus; assay: Antihyperalgesic activity Swiss albino mouse […] assessed as licking latency time at 30 mg/kg, po after 15 mins by hot plate test (reference value: 17.1 +/- 0.71 secs); assay type: functional
# Outline: (§2)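 Hot plate at 52.5 ± 0.1 °C in non-diabetic male Swiss mice. Latency to licking of fore or hind paws was timed before dosing and every 15 min up to 60 min after oral dosing. Mice with pretest latencies below 12 s or above 18 s were excluded. Cut-off was 45 s.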
# [6] = tested on: Rattus norvegicus; assay: Antinociceptive activity in Sprague-Dawley rat mononeuropathy pain model assessed as increase in injured paw pressure at 30 mg/kg, po after 45 mins by paw pressure test relative to non-treated control; assay type: functional
# Outline: (§3)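 Chronic constriction injury: loose ligatures placed on the common sciatic nerve under chloral hydrate; contralateral sham dissection. Tested 14 days after surgery. Paw pressure applied at 32 g/s; threshold taken as the force causing the first struggle; cut-off 250 g; pretest outliers (<40 g or >75 g) excluded. Oral dosing in 10 ml/kg; read at 15, 30 and 45 min; compared with a CMC-treated group.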
# [7] = tested on: Rattus norvegicus; assay: Antinociceptive activity in Sprague-Dawley rat mononeuropathy pain model assessed as increase in injured paw pressure at 30 mg/kg, po after 30 mins by paw pressure test relative to non-treated control; assay type: functional; outline: as §3
# [8] = tested on: Mus musculus; assay: Antihyperalgesic activity against streptozotocin-induced hyperalgesia in Swiss albino mouse […] assessed as licking latency time at 30 mg/kg, po after 15 mins by hot plate test (reference value: 9.7 +/- 0.8 secs); assay type: functional
# [9] = tested on: Rattus norvegicus; assay: Toxicity in Sprague-Dawley rat mononeuropathy pain model assessed as effect on contralateral paw pressure at 30 mg/kg, po after 45 mins by paw pressure test; assay type: organism-based; design: dose 30 mg/kg, route oral; settings: in vivo, 0.75 h; outline: as §1
# [10] = tested on: Mus musculus; assay: Antihyperalgesic activity against streptozotocin-induced hyperalgesia in Swiss albino mouse […] assessed as licking latency time at 30 mg/kg, po after 30 mins by hot plate test (reference value: 9.7 +/- 0.8 secs); assay type: functional
# [11] = organism: Bos taurus; assay: Displacement of [3H]Ro151788 from GABA(A)/BzR in bovine cerebral cortex membrane at 10 uM; assay type: cell membranes
# Outline: (§4)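 Bovine cerebral cortex membranes in 50 mM Tris-citrate pH 7.4; [3H]flumazenil displacement. Compounds first tested at a fixed 10 µM; Ki determined only when inhibition exceeded 80%, using at least six concentrations. Five experiments run in triplicate; IC50 obtained by iterative curve fitting and converted to Ki with the Cheng–Prusoff equation.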
# [12] = tested on: Mus musculus; assay: Anticonvulsant activity in Swiss albino mouse […] assessed as protection against intraperitoneally administered pentylenetetrazol-induced seizures at 30 mg/kg, po after 30 mins; assay type: functional
# Outline: (§5)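 Male Swiss albino mice. Compounds given po and PTZ 90 mg/kg injected 30 min later; PTZ was dissolved in 0.9% NaCl saline. Clonic generalized convulsions were recorded over 30 min. Each value is the mean of 10 mice. The methods give the PTZ route as s.c. and the table footnote gives it as ip.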
# [13] = tested on: Mus musculus; assay: Antihyperalgesic activity Swiss albino mouse […] assessed as licking latency time at 30 mg/kg, po after 45 mins by hot plate test (reference value: 17.1 +/- 0.71 secs); assay type: functional; outline: as §2
# [14] = tested on: Mus musculus; assay: Antihyperalgesic activity against streptozotocin-induced hyperalgesia in Swiss albino mouse […] assessed as licking latency time at 30 mg/kg, po after 45 mins by hot plate test (reference value: 9.7 +/- 0.8 secs); assay type: functional
# [15] = tested on: Rattus norvegicus; assay: Antinociceptive activity in Sprague-Dawley rat mononeuropathy pain model assessed as increase in injured paw pressure at 30 mg/kg, po after 15 mins by paw pressure test relative to non-treated control; assay type: functional; outline: as §3
# [16] = tested on: Mus musculus; assay: Antihyperalgesic activity Swiss albino mouse […] assessed as licking latency time at 30 mg/kg, po after 60 mins by hot plate test (reference value: 17.1 +/- 0.71 secs); assay type: functional; outline: as §2
# [17] = Displacement of [3H]Ro151788 from GABA(A)/BzR in bovine cerebral cortex membrane; assay type: cell membranes, Bos taurus; outline: as §4
# [18] = tested on: Mus musculus; assay: Antihyperalgesic activity Swiss albino mouse […] assessed as licking latency time at 30 mg/kg, po after 30 mins by hot plate test (reference value: 17.1 +/- 0.71 secs); assay type: functional; outline: as §2
# [19] = tested on: Rattus norvegicus; assay: Toxicity in Sprague-Dawley rat mononeuropathy pain model assessed as effect on contralateral paw pressure at 30 mg/kg, po after 30 mins by paw pressure test; assay type: organism-based; design: dose 30 mg/kg, route oral; settings: in vivo, 0.5 h; outline: as §1
# [20] = tested on: Mus musculus; assay: Antihyperalgesic activity against streptozotocin-induced hyperalgesia in Swiss albino mouse […] assessed as licking latency time at 30 mg/kg, po after 15 mins by hot plate test (reference value: 9.3 +/- 0.7 secs); assay type: functional
# [21] = tested on: Mus musculus; assay: Antihyperalgesic activity against streptozotocin-induced hyperalgesia in Swiss albino mouse […] assessed as licking latency time at 30 mg/kg, po after 60 mins by hot plate test (reference value: 9.3 +/- 0.7 secs); assay type: functional
# [22] = tested on: Rattus norvegicus; assay: Antinociceptive activity in Sprague-Dawley rat mononeuropathy pain model assessed as increase in injured paw pressure at 10 mg/kg, po after 45 mins by paw pressure test relative to non-treated control; assay type: functional; outline: as §3
# [23] = tested on: Mus musculus; assay: Antihyperalgesic activity Swiss albino mouse […] assessed as licking latency time at 30 mg/kg, po after 45 mins by hot plate test (reference value: 16.9 +/- 0.8 secs); assay type: functional; outline: as §2
# [24] = tested on: Rattus norvegicus; assay: Antinociceptive activity in Sprague-Dawley rat mononeuropathy pain model assessed as increase in injured paw pressure at 10 mg/kg, po after 15 mins by paw pressure test relative to non-treated control; assay type: functional; outline: as §3
# [25] = tested on: Mus musculus; assay: Antihyperalgesic activity against streptozotocin-induced hyperalgesia in Swiss albino mouse […] assessed as licking latency time at 30 mg/kg, po after 45 mins by hot plate test (reference value: 9.3 +/- 0.7 secs); assay type: functional
# [26] = tested on: Mus musculus; assay: Antihyperalgesic activity Swiss albino mouse […] assessed as licking latency time at 30 mg/kg, po after 60 mins by hot plate test (reference value: 16.9 +/- 0.8 secs); assay type: functional; outline: as §2
# [27] = tested on: Mus musculus; assay: Antihyperalgesic activity Swiss albino mouse […] assessed as licking latency time at 30 mg/kg, po after 15 mins by hot plate test (reference value: 16.9 +/- 0.8 secs); assay type: functional; outline: as §2
# [28] = tested on: Rattus norvegicus; assay: Toxicity in Sprague-Dawley rat mononeuropathy pain model assessed as effect on contralateral paw pressure at 10 mg/kg, po after 45 mins by paw pressure test; assay type: organism-based; design: dose 10 mg/kg, route oral; settings: in vivo, 0.75 h; outline: as §1
# [29] = tested on: Rattus norvegicus; assay: Toxicity in Sprague-Dawley rat mononeuropathy pain model assessed as effect on contralateral paw pressure at 10 mg/kg, po after 15 mins by paw pressure test; assay type: organism-based; design: dose 10 mg/kg, route oral; settings: in vivo, 0.25 h; outline: as §1
# [30] = tested on: Rattus norvegicus; assay: Toxicity in Sprague-Dawley rat mononeuropathy pain model assessed as effect on contralateral paw pressure at 10 mg/kg, po after 30 mins by paw pressure test; assay type: organism-based; design: dose 10 mg/kg, route oral; settings: in vivo, 0.5 h; outline: as §1
# [31] = tested on: Mus musculus; assay: Antihyperalgesic activity Swiss albino mouse […] assessed as licking latency time at 30 mg/kg, po after 30 mins by hot plate test (reference value: 16.9 +/- 0.8 secs); assay type: functional; outline: as §2
# [32] = tested on: Mus musculus; assay: Antihyperalgesic activity against streptozotocin-induced hyperalgesia in Swiss albino mouse […] assessed as licking latency time at 30 mg/kg, po after 30 mins by hot plate test (reference value: 9.3 +/- 0.7 secs); assay type: functional
# [33] = tested on: Rattus norvegicus; assay: Antinociceptive activity in Sprague-Dawley rat mononeuropathy pain model assessed as increase in injured paw pressure at 10 mg/kg, po after 30 mins by paw pressure test relative to non-treated control; assay type: functional; outline: as §3
# [34] = tested on: Mus musculus; assay: Antihyperalgesic activity against streptozotocin-induced hyperalgesia in Swiss albino mouse […] assessed as licking latency time at 30 mg/kg, po after 30 mins by hot plate test (reference value: 8.8 +/- 0.7 secs); assay type: functional
# [35] = tested on: Mus musculus; assay: Antihyperalgesic activity against streptozotocin-induced hyperalgesia in Swiss albino mouse […] assessed as licking latency time at 30 mg/kg, po after 45 mins by hot plate test (reference value: 8.8 +/- 0.7 secs); assay type: functional
# [36] = tested on: Mus musculus; assay: Antihyperalgesic activity Swiss albino mouse […] assessed as licking latency time at 30 mg/kg, po after 60 mins by hot plate test (reference value: 16.6 +/- 0.8 secs); assay type: functional; outline: as §2
# [37] = tested on: Mus musculus; assay: Antihyperalgesic activity Swiss albino mouse […] assessed as licking latency time at 30 mg/kg, po after 30 mins by hot plate test (reference value: 16.6 +/- 0.8 secs); assay type: functional; outline: as §2
# [38] = tested on: Mus musculus; assay: Antihyperalgesic activity Swiss albino mouse […] assessed as licking latency time at 30 mg/kg, po after 45 mins by hot plate test (reference value: 16.6 +/- 0.8 secs); assay type: functional; outline: as §2
# [39] = tested on: Mus musculus; assay: Anticonvulsant activity in Swiss albino mouse […] assessed as protection against intraperitoneally administered pentylenetetrazol-induced seizures at 10 mg/kg, po after 30 mins; assay type: functional; outline: as §5
# [40] = tested on: Mus musculus; assay: Antihyperalgesic activity Swiss albino mouse […] assessed as licking latency time at 30 mg/kg, po after 15 mins by hot plate test (reference value: 16.6 +/- 0.8 secs); assay type: functional; outline: as §2
# [41] = tested on: Mus musculus; assay: Antihyperalgesic activity against streptozotocin-induced hyperalgesia in Swiss albino mouse […] assessed as licking latency time at 30 mg/kg, po after 15 mins by hot plate test (reference value: 8.8 +/- 0.7 secs); assay type: functional
# [42] = tested on: Mus musculus; assay: Antihyperalgesic activity against streptozotocin-induced hyperalgesia in Swiss albino mouse […] assessed as licking latency time at 30 mg/kg, po after 60 mins by hot plate test (reference value: 8.8 +/- 0.7 secs); assay type: functional
Structure (SMILES),Activity [1],Activity [3],Activity [4],Activity [6],Activity [7],Activity [9],inhibition [11],Activity [12],Activity [15],Ki [17],Activity [19],also measured
Cc1cnn2c1n[n+]([O-])c1ccc(NCc3ccccc3)cc12,Active,inactive,61.5 g,28.5 g,27 g,62.5 g,> 80%,10%,27.4 g,2.58 nM,63.2 g,Time [2]: 11.7 s; Time [5]: 6.8 s; Time [8]: 9.6 s; Time [10]: 11.3 s; Time [13]: 18.3 s; Time [14]: 10.2 s; Time [16]: 17.8 s; Time [18]: 18.2 s
CC(COc1ccc2c(c1)n1ncc(I)c1n[n+]2[O-])c1ccccc1 (racemic),Active,inactive,58.8 g,39 g,40.8 g,59.2 g,> 80%,0%,43.4 g,,61.7 g,Time [20]: 16.4 s; Time [21]: 18.1 s; Activity [22]: 37.2 g; Time [23]: 17.7 s; Activity [24]: 42.5 g; Time [25]: 17.8 s; Time [26]: 18.2 s; Time [27]: 17.2 s; Activity [28]: 57.9 g; Activity [29]: 59.8 g; Activity [30]: 63.5 g; Time [31]: 16.8 s; Time [32]: 17.5 s; Activity [33]: 43.5 g
CN(Cc1ccccc1)c1ccc2c(c1)n1ncc(I)c1n[n+]2[O-],Active,inactive,61.7 g,28.5 g,26.5 g,60.8 g,> 80%,,29.2 g,1.02 nM,62.8 g,Time [34]: 11.8 s; Time [35]: 10.4 s; Time [36]: 17.9 s; Time [37]: 16.8 s; Time [38]: 18.3 s; Activity [39]: 10%; Time [40]: 17.3 s; Time [41]: 10.1 s; Time [42]: 11.1 s
